Results as given in ChEMBL document CHEMBL1148742, “Structure-activity relationship of 2-oxoamide inhibition of group IVA cytosolic phospholipase A2 and group V secreted phospholipase A2” (2007).

Legend:
Homo sapiens [1] = species on record: Homo sapiens; assay: Inhibition of human GIVA cPLA2
How it was run: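 Pure native human GIVA cPLA2 (10 ng) in 100 mM HEPES pH 7.5, 80 µM CaCl2, 0.1 mg/mL fatty acid-free BSA, 2 mM DTT. Substrate was mixed micelles of 97 µM 1-palmitoyl-2-[14C]arachidonoyl PC, 3 µM PIP2 and 400 µM Triton X-100, in 1% DMSO. Incubated 10-60 min at 40 °C; [14C]-AA release measured by modified Dole assay and compared with DMSO-only control. XI(50) expressed as mole fraction of inhibitor over inhibitor plus substrate plus detergent.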

Homo sapiens [2] = species on record: Homo sapiens; assay: Inhibition of GV sPLA2 at 0.091 mole fraction
How it was run: (§1)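 Recombinant human GV sPLA2, expressed in E. coli as inclusion bodies, sulfonated, refolded and purified (>90%). Enzyme (40 ng) in 50 mM Tris-HCl pH 8.0, 5 mM CaCl2, with mixed micelles of 100 µM 1-palmitoyl-2-[14C]palmitoyl PC and 400 µM Triton X-100, in 1% DMSO. Incubated 10-60 min at 40 °C; released [14C]-palmitic acid measured by modified Dole extraction. Inhibitor dose expressed as mole fraction.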

Homo sapiens [3] = species on record: Homo sapiens; assay: Inhibition of GV sPLA2 at 0.02 mole fraction; how it was run: as §1
Homo sapiens [4] = species on record: Homo sapiens; assay: Inhibition of GV sPLA2 at 0.048 mole fraction; how it was run: as §1
Homo sapiens [5] = species on record: Homo sapiens; assay: Inhibition of GV sPLA2 at 0.01 mole fraction; how it was run: as §1
Rattus norvegicus [6] = assay: Antiinflammatory activity against carrageenan-induced paw edema in rat; format: functional
How it was run: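 Compound given ip at the same time as intradermal carrageenan into the rat paw; rats were euthanized after 3.5 h. Edema was taken as injected minus uninjected paw weight and expressed as percent inhibition versus controls. Four doses were used, each on two groups of five animals, averaged over two experiments. ED50 was derived from the four doses; Student's t-test was used.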

Rattus norvegicus [7] = assay: Analgesic activity in rat assessed as decrease in writhes at 0.008 mmol/kg, ip; format: functional; design: scale not given: the % may be the effect or the level left
How it was run: (§2)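 Rat writhing test: compound given ip 30 min before ip acetic acid. Each animal's total writhes were compared with a vehicle-treated control group, and analgesic activity was expressed as percent decrease in writhes.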

Rattus norvegicus [8] = assay: Analgesic activity in rat assessed as decrease in writhes at 0.00005 mmol/kg, ip; format: functional; design: scale not given: the % may be the effect or the level left; how it was run: as §2
Rattus norvegicus [9] = assay: Analgesic activity in rat assessed as decrease in writhes at 0.0001 mmol/kg, ip; format: functional; design: scale not given: the % may be the effect or the level left; how it was run: as §2
Homo sapiens [10] = species on record: Homo sapiens; assay: Inhibition of GV sPLA2 at 0.040 mole fraction; how it was run: as §1
Rattus norvegicus [11] = assay: Analgesic activity in rat assessed as decrease in writhes at 0.0165 mmol/kg, ip; format: functional; design: scale not given: the % may be the effect or the level left; how it was run: as §2
Rattus norvegicus [12] = assay: Analgesic activity in rat assessed as decrease in writhes at 0.01 mmol/kg, ip; format: functional; design: scale not given: the % may be the effect or the level left; how it was run: as §2

Row | SMILES | XI50 (Homo sapiens [1]) | inhibition (Homo sapiens [2]) [%] | other results
1 | CCCCCCCC/C=C\CCCCCCCCNC(=O)C(=O)CCCCCCCCCCCCCC | – | – | inhibition (Homo sapiens [3]): 37%
2 | CCCCCCCCCCC(=O)C(=O)N[C@@H](CCCC)CCC(=O)O | 0.009 | – | –
3 | COC(=O)CCCNC(=O)C(=O)CCCCc1ccccc1 | – | 31 | –
4 | CCCCCCC(=O)C(=O)NCCCC(=O)O | – | – | inhibition (Homo sapiens [4]): 27%
5 | CCCCCCCC/C=C\CCCCCCCCNC(=O)C(=O)CCCCCC | – | – | inhibition (Homo sapiens [5]): 22%
6 | CCCCCCCCCCC(=O)C(=O)N[C@@H](CCC(=O)O)COC(=O)NCCCCCCCC | – | 60 | –
7 | COC(=O)CCCNC(=O)C(=O)CCCc1ccccc1 | – | 48 | –
8 | CCCCCCCCCCCCCCC(=O)C(=O)N[C@@H](CCCC)COC(=O)NCCCCCCCC | – | 20 | –
9 | O=C(O)CCCNC(=O)C(=O)CCCc1ccccc1 | – | 34 | –
10 | CCCCCCCCCCC(=O)C(=O)N[C@@H](CCC(=O)OC)COC(=O)NCCCCCCCC | 0.02 | – | –
11 | CCCCCCC(=O)C(=O)N[C@H](CCC(=O)O)Cc1ccccc1 | – | 14 | –
12 | CCCCCCCCCCC(=O)C(=O)N[C@@H](CCC(=O)O)C(=O)O | – | 15 | –
13 | O=C(O)CCCNC(=O)C(=O)CCCCc1ccccc1 | – | 27 | –
14 | CCCCCCCCCCC(=O)C(=O)N[C@@H](CCC(=O)O)C(=O)NCC | – | 30 | –
15 | CCCCCCCCCCC(=O)C(=O)N[C@@H](CCCC)C(=O)O | – | 60 | –
16 | CCCCCCCCCCCCCCC(=O)C(=O)N[C@@H](CCC(=O)O)C(=O)NCCCCCCCCCC | 0.025 | 33 | ED50 (Rattus norvegicus [6]): 16.5 µmol/kg; Activity (Rattus norvegicus [11]): 11%
17 | NC(=O)C(=O)CCCCc1ccccc1 | – | 45 | –
18 | CCCCCCCCCCC(=O)C(=O)N[C@H](CCC(=O)O)C(=O)NCC | – | 12 | –

Further lines, with some results ahead:

Row | XI50 (Homo sapiens [1]) | inhibition (Homo sapiens [2]) [%] | SMILES | other results
19 | 0.013 | 22 | CCCCCCCCCCCCCC(=O)C(=O)N[C@@H](CCCC)CCCCC(=O)O | –
20 | 0.01 | 30 | CCCCCCCCCCCCCC(=O)C(=O)N[C@@H](CCCC)CCC(=O)O | –
21 | – | 30 | CCCCCCCCCCCCCCCCNC(=O)C(=O)CC | –
22 | 0.008 | – | CCCCCCCCCCCCCCC(=O)C(=O)N[C@@H](CCCC)CCC(=O)O | ED50 (Rattus norvegicus [6]): 8 µmol/kg; Activity (Rattus norvegicus [7]): 65%
23 | 0.005 | – | CCCCCCCCCCCCCCC(=O)C(=O)N[C@@H](CCCC)CCCC(=O)O | Activity (Rattus norvegicus [8]): 71%; ED50 (Rattus norvegicus [6]): 0.05 µmol/kg
24 | 0.027 | – | CCCCCCCCCCCCCC(=O)C(=O)N[C@@H](CCCC)CC(=O)O | –
25 | 0.005 | 26 | CCCCCCCCCCCCCC(=O)C(=O)N[C@@H](CCCC)CCCC(=O)O | –
26 | 0.011 | – | CCCCCCCC/C=C\CCCCCCCC(=O)C(=O)NCCCC(=O)O | Activity (Rattus norvegicus [9]): 53%; ED50 (Rattus norvegicus [6]): 0.1 µmol/kg
27 | 0.012 | – | CCCCCCCC/C=C\CCCCCCCC(=O)C(=O)NCCCC(=O)OC | inhibition (Homo sapiens [10]): 24%
28 | – | 22 | CCCCCCCCCCCCCCC(=O)C(=O)NCCCC(=O)OC | –
29 | 0.017 | – | CCCCCCCCCCCCCCC(=O)C(=O)NCCCC(=O)O | –
30 | 0.025 | 22 | CCCCCCCCCCC(=O)C(=O)N[C@@H](CCCC)CCCCC(=O)O | Activity (Rattus norvegicus [12]): 33%; ED50 (Rattus norvegicus [6]): 10 µmol/kg
